Laboratory results taken from ChEMBL document CHEMBL4350958, “Rational Design of Short Peptide Variants by Using Kunitzin-RE, an Amphibian-Derived Bioactivity Peptide, for Acquired Potent Broad-Spectrum Antimicrobial and Improved Therapeutic Potential of Commensalism Coinfection of Pathogens” (J Med Chem, 2019).
Activity calls are given as the source filed them.

Assays:
Escherichia coli [1] = test: Induction of morphological changes in Escherichia coli ATCC 25922 at MBD measured after 1 hr by atomic force microscopic analysis; format: functional, organism-based
Escherichia coli [2] = test: Induction of morphological changes in Escherichia coli ATCC 25922 assessed as appearance of visible sparse cytoplasmic distribution at MBD measured after 1 hr by transmission electron microscopic analysis; format: functional, organism-based
Candida albicans [3] = test: Antifungal activity against Candida albicans cgmcc2.2086 infected in C57BL/6 mouse model of keratitis assessed as reduction in fungal hyphae extention into corneal stroma at 1 to 5 mg/ml administered as topical eye drop every 5 mins for first 4 hrs and every 30 mins for next 7 hrs measured post-last dose by periodic acid schiff staining-based histological analysis; format: functional, organism-based
Escherichia coli [4] = test: Induction of morphological changes in Escherichia coli ATCC 25922 assessed as appearance of intracellular empty area at MBD measured after 1 hr by transmission electron microscopic analysis; format: functional, organism-based
Staphylococcus aureus [5] = test: Induction of morphological changes in Staphylococcus aureus ATCC 29213 assessed as membrane blebbing at MBD measured after 1 hr by atomic force microscopic analysis; format: functional, organism-based
Staphylococcus aureus [6] = test: Induction of morphological changes in Staphylococcus aureus ATCC 29213 assessed as membrane creping at MBD measured after 1 hr by atomic force microscopic analysis; format: functional, organism-based
Candida albicans [7] = test: Antifungal activity against Candida albicans cgmcc2.2086 infected in C57BL/6 mouse model of keratitis assessed as appearance of transparent irises at 1 to 5 mg/ml administered as topical eye drop every 5 mins for first 4 hrs and every 30 mins for next 7 hrs measured post-last dose; format: functional, organism-based
Escherichia coli [8] = test: Induction of outer membrane permeabilization in Escherichia coli ATCC 25922 at 1 to 64 uM by NPN-dye based assay; format: organism-based
Outline: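 Mid-log E. coli ATCC 25922 (OD600 0.2) with 10 μM NPN in 5 mM HEPES pH 7.4 with 5 mM glucose for 30 min, background subtracted (ex 350, em 420 nm). Mixed with equal volume of peptide (1 to 64 μM) and fluorescence followed to plateau. Uptake normalised to 10 μg/mL polymyxin B. Three independent experiments, each with three technical replicates.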

Measured: Activity

H-AARIILRWRFR-NH2
not listed: Escherichia coli [8]
active: all other assays above

CC[C@H](C)[C@H](NC(=O)CN)C(=O)NCC(=O)N[C@@H](C)C(=O)N[C@H](C(=O)N[C@@H](CC(C)C)C(=O)N[C@@H](CCCCN)C(=O)N[C@H](C(=O)N[C@@H](CC(C)C)C(=O)N[C@H](C(=O)N[C@H](C(=O)NCC(=O)N[C@@H](CC(C)C)C(=O)N1CCC[C@H]1C(=O)N[C@@H](C)C(=O)N[C@@H](CC(C)C)C(=O)N[C@H](C(=O)N[C@@H](CO)C(=O)N[C@@H](Cc1c[nH]c2ccccc12)C(=O)N[C@H](C(=O)N[C@@H](CCCCN)C(=O)N[C@@H](CCCNC(=N)N)C(=O)N[C@@H](CCCCN)C(=O)N[C@@H](CCCNC(=N)N)C(=O)N[C@@H](CCC(N)=O)C(=O)N[C@@H](CCC(N)=O)C(N)=O)[C@@H](C)CC)[C@@H](C)CC)[C@@H](C)O)[C@@H](C)O)C(C)C)C(C)C [MELITTIN]
active: Escherichia coli [8]
